Compound activity as filed in PubChem BioAssay.
Only some compounds are listed: those with a hit (about 4.6% of all), similar ones and a draw of the others.
CHO parental Ca: ATP-evoked calcium signal inhibitors, parental CHO, primary screen, counter-screen for OX1R antagonist project, cell-based, fluorescence, Fluo-8 calcium dye; parental CHO-K1, ATP-induced calcium, Fluo-8 fluorescence; inhibition, % at 5.6 µM; hit rate 0.63% among 330,000; AID 463079, 2010;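 active means inhibition above that plate's mean sample inhibition plus 3 SD, cut at about 26% in these data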;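 further: 0% = ATP-challenged DMSO wells and 100% = DMSO wells without ATP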
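material = parental CHO cells | also added = ATP as calcium-mobilizing challenge | dosing = single point at 5.6 µM | detection = intracellular calcium via Fluo-8 no-wash fluorescent dye | read-out = % inhibition | benchmarks = low control ATP plus DMSO, high control DMSO only | repeats = one well per compound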
TAAR1 antag: human TAAR1 antagonists, primary screen, Fluo-8 calcium fluorescence, CHO RD-HGA16 cells; hit rate 1.5% among 360,000; inhibition, % at 3 µM; antagonist; Trace amine-associated receptor 1 (Homo sapiens), Q96RJ0;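 active means inhibition above a per-plate cutoff, the mean inhibition of test compounds on that plate plus 3 SD, cut at about 49% in these data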;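 further: 0% = DMSO plus EC80 beta-PEA response and 100% = DMSO alone without agonist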
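Material: CHO RD-HGA16 cells bearing hTAAR1; compound dosing: one-point dosing, 3 µM nominal final; schedule: dye loading 75 min at 37 °C, then 30 min room temperature; measured by: calcium fluorescence with Fluo-8; control set: vehicle and agonist controls; replication: n of 1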
OX1R antag-1: antagonists of human orexin 1 receptor (OX1R) | OX1R-expressing cells, FRET antagonist read-out | hit rate 1.8% among 330,000 | inhibition, % at 6.6 µM | AID 485270, 2010; in the data active means inhibition mostly above about 38%, no sharp cut-off; inactive means mostly below about 40%;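 further: 0% = agonist challenge alone and 100% = reference antagonist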
GPR7 antagonist: GPR7 receptor antagonists, primary screen, cell-based, fluorescence, single concentration | Neuropeptides B/W receptor type 1 (Homo sapiens), P48145 | GPR7-expressing cells, fluorescence antagonist assay | inhibition, % at 4.4 µM | hit rate 1.1% among 290,000; in the data active means inhibition above about 16%, passing the limit was not always enough;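 further: cells stimulated with the agonist NPW; 0% = agonist with vehicle and 100% = vehicle without agonist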
Target sequence (P48145 whole entry, looked up): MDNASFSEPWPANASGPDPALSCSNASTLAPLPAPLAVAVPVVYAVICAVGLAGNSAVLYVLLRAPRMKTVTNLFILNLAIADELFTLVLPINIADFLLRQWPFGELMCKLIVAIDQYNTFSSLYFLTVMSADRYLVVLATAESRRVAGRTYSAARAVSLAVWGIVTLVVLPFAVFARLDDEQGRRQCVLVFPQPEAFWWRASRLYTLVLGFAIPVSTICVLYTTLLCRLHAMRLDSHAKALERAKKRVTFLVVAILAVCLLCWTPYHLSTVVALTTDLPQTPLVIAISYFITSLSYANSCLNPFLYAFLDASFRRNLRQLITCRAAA
TAAR1 ag: human TAAR1 agonists, primary screen, Fluo-8 calcium fluorescence, CHO RD-HGA16 cells; vehicle wells 0%, saturating PEA agonist 100%; hit rate 0.99% among 360,000; Trace amine-associated receptor 1 (Homo sapiens), Q96RJ0; activation, % at 3 µM;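 active means activation above the mean activation of all test compounds in the run plus 3 SD, cut at about 38% in these data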
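Signal – calcium-sensitive Fluo-8 signal, excitation 470-495, emission 515-575 nm · System – RD-HGA16 (CHO) cells co-expressing Gα16 and hTAAR1 · Incubation – 17-24 h seeding, 75 min 37 °C dye, 30 min RT · Compound dosing – 3 µM single concentration · Repeats – no replicates (n 1)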
OX1R antag-2: OX1R (HCRTR1) antagonists, primary screen, fluorescence, CHO/OX1R cells, Fluo-8 calcium, orexin A; Fluo-8 calcium fluorescence; inhibition, % at 5 µM; AID 434989, 2010; Orexin/Hypocretin receptor type 1 (Homo sapiens), O43613; hit rate 0.43% among 330,000;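 active means inhibition above its plate's threshold, mean inhibition of all tested compounds on the plate plus 3 SD, cut at about 37% in these data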;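 further: 0% = orexin A challenge wells and 100% = SB-334867-A antagonist wells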
Numbers without * were called inactive; . = no result shown.

SMILES | CHO parental Ca | TAAR1 antag | OX1R antag-1 | GPR7 antagonist | TAAR1 ag | OX1R antag-2
Cc1ccccc1NC(=O)c1sc(NC(=O)COc2ccccc2)c(C#N)c1C | -6 | 29 | 9 | -3 | 6 | -3
O=C1c2ccccc2C(=O)N1CCCCCc1nc(-c2ccccc2)no1 | -12 | 15 | 74* | -20 | 9 | 27
COc1ccc(C(=O)/C=C/C(=O)N(CC(=O)NC2CCCCC2)Cc2ccccc2)c(O)c1 | . | 66* | . | -10 | 41* | .
O=C(CNC(=O)c1ccc(Cl)cc1)c1ccc(Br)cc1 | 8 | 0 | -8 | 4 | -2 | 8
Cc1ccc(C(=O)CSc2cc(C)nc(SCC(=O)c3ccccc3)n2)cc1 | 44* | 54* | 29 | -5 | 12 | -11
Cc1ccc(C(C)C)c(OCC(=O)NN=C2CCCC(=O)C2)c1 | -15 | -11 | 11 | . | 2 | 4
CC(=O)c1ccccc1Oc1nc(CN2CCOCC2)nc2scc(-c3cccs3)c12 | -23 | 12 | 44* | 3 | 0 | 12
CC(C)CC(c1nnnn1Cc1ccc(F)cc1)N1CCC(C(N)=O)CC1 (centres undefined) | -14 | -7 | 17 | 9 | 22 | -5
c1ccc(-c2cc3cc4c(cc3cn2)OCO4)cc1 | -20 | 12 | 72* | . | 19 | 39
CC(=O)Nc1nc(COc2ccc3ccccc3c2)cs1 | 7 | 35 | 23 | 4 | 38* | 10
C[C@]12c3[nH]c4cc(-c5ccco5)ccc4c3CCN1C(=O)[C@@H](CC(=O)NCc1cccc(C(F)(F)F)c1)C[C@@H]2C(=O)N1CCCCC1 | -15 | -7 | 1 | . | 1 | -14
O=c1c2ccccc2oc2cc(C#CC3(O)CCCCC3)ccc12 | -34 | 28 | 61* | . | 31 | -20
Cc1ccc(C(=O)Nc2ccccc2C(=O)O)cc1NC(=O)COc1c(C)cccc1C | -8 | 31 | 41* | -14 | 20 | -21
CC(=NNC(=S)Nc1ccccc1)c1ccccn1 | . | -2 | . | . | 1 | .
Cc1ccc(SC/C(O)=C(\C#N)c2nc3ccccc3s2)cc1 | -6 | -4 | 72 | 4 | 7 | 2
O=c1c(-c2nnc(SCc3ccc(Cl)cc3Cl)o2)cccn1Cc1ccccc1 | 43* | 10 | 52* | -5 | 6 | 49*
O=C(c1ccc([N+](=O)[O-])s1)N1CCN(c2ccccc2)CC1 | -2 | 9 | 54* | 7 | 3 | -17
CC1(C)Cc2c(cnn2-c2cccc(F)c2)C(NC(=O)Cn2cccn2)C1 (centres undefined) | . | -23 | . | -2 | 0 | .
Cc1cc(/C=C2\SC(=S)N(Cc3ccco3)C2=O)c(C)n1-c1ccccc1 | 2 | 14 | 17 | -2 | 2 | 7
O=C1NC[C@H](c2ccccc2)OC(=O)[C@@H](Cc2ccc(F)cc2)CC/C=C/C[C@@H]1CC(=O)N(CCO)Cc1ccccc1 | -17 | 44 | 20 | . | 18 | 11
Cn1nc(C(=O)Nc2ccc(-n3cnnn3)cc2)c2ccccc2c1=O | -18 | 18 | 3 | . | 6 | -27
CCOc1ccc(C(C)=O)cc1CSC(=N)N | -9 | -6 | 12 | -9 | 12 | -10
O=C(CCS(=O)(=O)c1cccc2nonc12)N1CC(=O)N(CCc2ccccc2)C(=O)C1 | -5 | -6 | 37 | 1 | 6 | -24
COC(=O)Cn1c(=NC(=O)c2cccc(OC)c2)sc2cc(OC)ccc21 | 1 | 49* | 7 | -9 | 6 | -12
CCOC(=O)C1CCN(C2=C(NS(=O)(=O)c3ccc(Br)cc3)C(=O)c3ccccc3C2=O)CC1 | -33 | -2 | 75* | -9 | -3 | -41
CNc1nc2cc([N+](=O)[O-])c([N+](=O)[O-])cc2nc1NC | 59* | 8 | 45 | 21 | 16 | 27
Cc1ccc(S(=O)(=O)N(C)C[C@@H]2OCc3cn(nn3)CCCC(=O)N([C@@H](C)CO)C[C@H]2C)cc1 | . | 1 | . | . | 6 | .
CC1(C)CC(=O)C/C(=N\NC(=O)C2C3CCCCC32)C1 (centres undefined) | 7 | -4 | -3 | -8 | 4 | -2
CCN(C(=O)COC(=O)/C=C/c1cccc(Br)c1)C1CCS(=O)(=O)C1 (centres undefined) | -2 | -31 | 21 | -13 | 1 | -13
